{"source": "ChEMBL document CHEMBL4354800", "about": "“Amphiphilic nebramine-based hybrids Rescue legacy antibiotics from intrinsic resistance in multidrug-resistant Gram-negative bacilli” (Eur J Med Chem, 2019)", "key": {"Pseudomonas aeruginosa [1]": {"tested_on": "Pseudomonas aeruginosa", "assay": "Potentiation of rifampicin-induced antibacterial activity against MDR/XDR Pseudomonas aeruginosa isolate PA259-96918 harboring GyrA T83I mutant assessed as fold reduction in rifampicin MIC at 9 uM incubated for 18 hrs by broth microdilution method", "format": "functional", "method_in_brief": "(§1)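 CLSI broth microdilution. Overnight cultures were set to 0.5 McFarland in saline, diluted 1:50 in Mueller-Hinton broth to a final 5 × 10^5 CFU/mL, and incubated 18 h at 37 °C against 2-fold antibiotic dilutions. A fixed adjuvant level was present throughout. MIC = lowest concentration with no visible turbidity, confirmed at 590 nm. Potentiation = fold drop in antibiotic MIC versus antibiotic alone.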"}, "Pseudomonas aeruginosa [2]": {"tested_on": "Pseudomonas aeruginosa", "assay": "Potentiation of rifampicin-induced antibacterial activity against MDR/XDR Pseudomonas aeruginosa isolate PA260-97103 harboring GyrA T83I mutant assessed as fold reduction in rifampicin MIC at 9 uM incubated for 18 hrs by broth microdilution method", "format": "functional", "method_in_brief": "as §1"}, "Escherichia coli [3]": {"tested_on": "Escherichia coli", "assay": "Potentiation of minocycline-induced antibacterial activity against Escherichia coli 94474 assessed as fold reduction in minocycline MIC at 4.1 uM incubated for 18 hrs by broth dilution method", "format": "functional", "method_in_brief": "(§2)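 Antibiotic MIC determined by CLSI broth microdilution (MHB, 5 × 10^5 CFU/mL, 18 h, 37 °C), once alone and once with a fixed concentration of the adjuvant. Potentiation is the ratio of the antibiotic MIC alone to its MIC in the presence of the adjuvant.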"}, "Escherichia coli [4]": {"tested_on": "Escherichia coli", "assay": "Antimicrobial activity against Escherichia coli 94474 incubated for 18 hrs by broth dilution method", "format": "functional", "conditions": "Escherichia coli, 94474, 18 h", "method_in_brief": "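CLSI broth microdilution. Overnight cultures were adjusted to 0.5 McFarland in saline, diluted 1:50 in Mueller-Hinton broth, and inoculated at a final 5 × 10^5 CFU/mL. Compounds were tested as 2-fold serial dilutions and incubated 18 h at 37 °C. MIC was the lowest concentration with no visible turbidity, confirmed by absorbance at 590 nm.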"}, "Escherichia coli [5]": {"tested_on": "Escherichia coli", "assay": "Synergistic antibacterial activity against Escherichia coli ATCC 25922 assessed as fractional inhibitory concentration index in presence of minocycline incubated for 18 hrs by broth dilution method", "format": "functional", "method_in_brief": "(§3)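 Checkerboard titration of the adjuvant against the antibiotic, run under the CLSI microdilution conditions (MHB, 5 × 10^5 CFU/mL, 18 h, 37 °C). Each agent's FIC is its MIC in combination divided by its MIC alone; FICI is the sum of the two FICs. FICI ≤0.5 was read as synergy, >0.5–4.0 as no interaction, and >4.0 as antagonism.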"}, "Klebsiella pneumoniae [6]": {"tested_on": "Klebsiella pneumoniae", "assay": "Synergistic antibacterial activity against Klebsiella pneumoniae 113254 assessed as fractional inhibitory concentration index in presence of minocycline incubated for 18 hrs by broth dilution method", "format": "functional", "method_in_brief": "as §3"}, "Acinetobacter baumannii [7]": {"tested_on": "Acinetobacter baumannii", "assay": "Synergistic antibacterial activity against multidrug-resistant Acinetobacter baumannii ATCC 17978 assessed as fractional inhibitory concentration index in presence of rifampicin incubated for 18 hrs by broth dilution method", "format": "functional"}, "Acinetobacter baumannii [8]": {"tested_on": "Acinetobacter baumannii", "assay": "Synergistic antibacterial activity against multidrug-resistant Acinetobacter baumannii AB110193 assessed as fractional inhibitory concentration index in presence of minocycline incubated for 18 hrs by broth dilution method", "format": "functional"}, "[9]": {"assay": "Toxicity in Galleria mellonella larvae assessed as tolerability by measuring larval survival at 100 mg/kg incubated for > 96 hrs", "format": "organism-based", "conditions": "in vivo", "method_in_brief": "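Uninfected G. mellonella larvae, ten per group, were injected with agent alone at 100 or 200 mg/kg. Larvae were held at 37 °C and monitored for survival for 96 h.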"}, "Klebsiella pneumoniae [10]": {"tested_on": "Klebsiella pneumoniae", "assay": "Synergistic antibacterial activity against Klebsiella pneumoniae 113254 assessed as fractional inhibitory concentration index in presence of rifampicin incubated for 18 hrs by broth dilution method", "format": "functional", "method_in_brief": "as §3"}, "Pseudomonas aeruginosa [11]": {"tested_on": "Pseudomonas aeruginosa", "assay": "Potentiation of minocycline-induced antimicrobial activity against MDR/XDR Pseudomonas aeruginosa isolate 91433 devoid of GyrA Thr83Ile mutant assessed as minocycline MIC80 incubated for 18 hrs by broth microdilution method (reference value: 32 microg/ml)", "format": "functional", "conditions": "isolate 91433, 18 h"}, "Pseudomonas aeruginosa [12]": {"tested_on": "Pseudomonas aeruginosa", "assay": "Potentiation of rifampicin-induced antimicrobial activity against MDR/XDR Pseudomonas aeruginosa isolate 100036 harboring GyrA Thr83Ile mutant assessed as rifampicin MIC50 incubated for 18 hrs by broth microdilution method (reference value: 8 microg/ml)", "format": "functional", "conditions": "isolate 100036, 18 h"}, "Enterobacter cloacae [13]": {"tested_on": "Enterobacter cloacae", "assay": "Potentiation of rifampicin-induced antibacterial activity against Enterobacter cloacae 117029 assessed as fold reduction in rifampicin MIC at 7.5 uM incubated for 18 hrs by broth dilution method", "format": "functional", "method_in_brief": "as §2"}, "Enterobacter cloacae [14]": {"tested_on": "Enterobacter cloacae", "assay": "Potentiation of minocycline-induced antibacterial activity against Enterobacter cloacae 117029 assessed as fold reduction in minocycline MIC at 7.5 uM incubated for 18 hrs by broth dilution method", "format": "functional", "method_in_brief": "as §2"}, "Acinetobacter baumannii [15]": {"tested_on": "Acinetobacter baumannii", "assay": "Synergistic antibacterial activity against multidrug-resistant Acinetobacter baumannii AB027 assessed as fractional inhibitory concentration index in presence of minocycline incubated for 18 hrs by broth dilution method", "format": "functional"}, "Pseudomonas aeruginosa [16]": {"tested_on": "Pseudomonas aeruginosa", "assay": "Potentiation of moxifloxacin-induced antibacterial activity against MDR/XDR Pseudomonas aeruginosa isolate 100036 harboring GyrA T83I mutant assessed as fold reduction in moxifloxacin MIC at 7.5 uM incubated for 18 hrs by broth microdilution method", "format": "functional", "method_in_brief": "as §1"}, "Pseudomonas aeruginosa [17]": {"tested_on": "Pseudomonas aeruginosa", "assay": "Potentiation of minocycline-induced antimicrobial activity against MDR/XDR Pseudomonas aeruginosa isolate PA260-97103 harboring GyrA Thr83Ile mutant assessed as minocycline MIC50 incubated for 18 hrs by broth microdilution method (reference value: 16 microg/ml)", "format": "functional", "conditions": "isolate PA260-97103, 18 h"}, "Acinetobacter baumannii [18]": {"tested_on": "Acinetobacter baumannii", "assay": "Potentiation of rifampicin-induced antibacterial activity against multidrug-resistant Acinetobacter baumannii 110193 assessed as fold reduction in rifampicin MIC at 7.5 uM incubated for 18 hrs by broth dilution method", "format": "functional", "method_in_brief": "as §1"}, "Pseudomonas aeruginosa [19]": {"tested_on": "Pseudomonas aeruginosa", "assay": "Potentiation of minocycline-induced antimicrobial activity against MDR/XDR Pseudomonas aeruginosa isolate 91433 devoid of GyrA Thr83Ile mutant assessed as minocycline MIC50 incubated for 18 hrs by broth microdilution method (reference value: 16 microg/ml)", "format": "functional", "conditions": "isolate 91433, 18 h"}, "Acinetobacter baumannii [20]": {"tested_on": "Acinetobacter baumannii", "assay": "Synergistic antibacterial activity against multidrug-resistant Acinetobacter baumannii AB030 assessed as fractional inhibitory concentration index in presence of rifampicin incubated for 18 hrs by broth dilution method", "format": "functional"}, "Acinetobacter baumannii [21]": {"tested_on": "Acinetobacter baumannii", "assay": "Synergistic antibacterial activity against multidrug-resistant Acinetobacter baumannii AB030 assessed as fractional inhibitory concentration index in presence of minocycline incubated for 18 hrs by broth dilution method", "format": "functional"}, "Pseudomonas aeruginosa [22]": {"tested_on": "Pseudomonas aeruginosa", "assay": "Potentiation of rifampicin-induced antimicrobial activity against MDR/XDR Pseudomonas aeruginosa isolate PA260-97103 harboring GyrA Thr83Ile mutant assessed as rifampicin MIC80 incubated for 18 hrs by broth microdilution method (reference value: 16 microg/ml)", "format": "functional", "conditions": "isolate PA260-97103, 18 h"}, "Pseudomonas aeruginosa [23]": {"tested_on": "Pseudomonas aeruginosa", "assay": "Potentiation of rifampicin-induced antimicrobial activity against MDR/XDR Pseudomonas aeruginosa isolate 101243 devoid of GyrA Thr83Ile mutant assessed as rifampicin MIC80 incubated for 18 hrs by broth microdilution method (reference value: 16 microg/ml)", "format": "functional", "conditions": "isolate 101243, 18 h"}, "Pseudomonas aeruginosa [24]": {"tested_on": "Pseudomonas aeruginosa", "assay": "Potentiation of ciprofloxacin-induced antibacterial activity against MDR/XDR Pseudomonas aeruginosa isolate 91433 devoid of GyrA T83I mutant assessed as fold reduction in ciprofloxacin MIC at 7.5 uM incubated for 18 hrs by broth microdilution method", "format": "functional"}}}
{"smiles": "Cl.Cl.Cl.Cl.Cl.Cl.NC[C@H]1O[C@H](O[C@H]2[C@H](OCCCCCCCCCCN3CCN(Cc4cccc5ccccc45)CC3)[C@@H](O)[C@H](N)C[C@@H]2N)[C@H](N)C[C@@H]1O", "values": [{"measurement": "fold change (FC)", "setting": "Pseudomonas aeruginosa [1]", "value": ">=256"}, {"measurement": "fold change (FC)", "setting": "Pseudomonas aeruginosa [2]", "value": 64}]}
{"smiles": "Cl.Cl.Cl.Cl.Cl.NC[C@H]1O[C@H](O[C@H]2[C@H](OCCCCCCCCCCCCN3CCN(c4cc5c(cc4F)c(=O)c(C(=O)O)cn5C4CC4)CC3)[C@@H](O)[C@H](N)C[C@@H]2N)[C@H](N)C[C@@H]1O", "values": [{"measurement": "fold change (FC)", "setting": "Escherichia coli [3]", "value": 16}, {"measurement": "MIC", "setting": "Escherichia coli [4]", "value": "> 128", "unit": "µg/mL"}, {"measurement": "fractional inhibitory concentration index (FICI)", "setting": "Escherichia coli [5]", "value": 0.504}, {"measurement": "fractional inhibitory concentration index (FICI)", "setting": "Klebsiella pneumoniae [6]", "value": 0.504}, {"measurement": "fractional inhibitory concentration index (FICI)", "setting": "Acinetobacter baumannii [7]", "value": 0.016}, {"measurement": "fractional inhibitory concentration index (FICI)", "setting": "Acinetobacter baumannii [8]", "value": ">1"}, {"measurement": "Activity", "setting": "[9]", "value": "Non-Toxic"}, {"measurement": "fractional inhibitory concentration index (FICI)", "setting": "Klebsiella pneumoniae [10]", "value": 0.047}]}
{"smiles": "COc1c(N2C[C@@H]3CCCN(CCCCCCCCCCCCO[C@@H]4[C@@H](O)[C@H](N)C[C@H](N)[C@H]4O[C@H]4O[C@H](CN)[C@@H](O)C[C@H]4N)[C@@H]3C2)c(F)cc2c(=O)c(C(=O)O)cn(C3CC3)c12.Cl.Cl.Cl.Cl.Cl", "values": [{"measurement": "MIC80", "setting": "Pseudomonas aeruginosa [11]", "value": 1, "unit": "µg/mL"}, {"measurement": "MIC50", "setting": "Pseudomonas aeruginosa [12]", "value": 0.06, "unit": "µg/mL"}, {"measurement": "fold change (FC)", "setting": "Enterobacter cloacae [13]", "value": ">=128"}, {"measurement": "fold change (FC)", "setting": "Enterobacter cloacae [14]", "value": 16}, {"measurement": "fractional inhibitory concentration index (FICI)", "setting": "Acinetobacter baumannii [15]", "value": ">1"}, {"measurement": "fold change (FC)", "setting": "Pseudomonas aeruginosa [16]", "value": 16}, {"measurement": "MIC50", "setting": "Pseudomonas aeruginosa [17]", "value": 0.5, "unit": "µg/mL"}, {"measurement": "fold change (FC)", "setting": "Acinetobacter baumannii [18]", "value": 32}, {"measurement": "MIC50", "setting": "Pseudomonas aeruginosa [19]", "value": 0.5, "unit": "µg/mL"}, {"measurement": "fractional inhibitory concentration index (FICI)", "setting": "Acinetobacter baumannii [20]", "value": "0.031 - 0.281"}, {"measurement": "fractional inhibitory concentration index (FICI)", "setting": "Acinetobacter baumannii [21]", "value": ">1"}, {"measurement": "MIC80", "setting": "Pseudomonas aeruginosa [22]", "value": 0.13, "unit": "µg/mL"}, {"measurement": "MIC80", "setting": "Pseudomonas aeruginosa [23]", "value": 0.13, "unit": "µg/mL"}, {"measurement": "fold change (FC)", "setting": "Pseudomonas aeruginosa [24]", "value": 16}]}
